From PubChem BioAssay come the findings set out here.

The nature of test [1]: inhibitors of TNFa-induced NFkB p65 translocation, primary screen, imaging, HUVEC, MLSMR starter and 10KST1 sets (AID 438;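 active means inhibition above 20% together with a positive visual image hit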;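 further: compound added about 3h40 before a 20 min TNFalpha stimulation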;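 on inhibition: signal is the nuclear over cytoplasmic p65 intensity ratio per well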). As to conditions: HUVEC TNFa-induced p65 nuclear translocation; cell count: measured here: nuclei count (cytotoxicity indicator), at 2.08 µM; inhibition: at 2 µM, stronger effect = higher value, 0% TNFa-plus-vehicle, 100% no-TNFa wells.
The nature of test [2]: endothelial E-selectin expression blockers – imaging, HUVEC, immunofluorescence, MLSMR starter and 10KST1 sets, primary screen (AID 487;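 active means visually confirmed hit in the image check and inhibition above 20%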;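 on inhibition: signal is fraction of cell area covered by stained E-selectin grains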;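 on nuclei count: 100% = median nuclei count of all wells on the same plate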). As to conditions: HUVEC TNFalpha-induced E-selectin immunofluorescence imaging, at 2 µM; inhibition: stronger effect = higher value; nuclei count: measured here: cell number, toxicity.
The nature of test [3]: Primary imaging screen for DUSP6 inhibitors that restore phospho-Erk in transfected HeLa cells, chemical complementation (AID 609;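 active means compounds giving at least 50% inhibition in the cell-based MKP-3 phosphatase rescue imaging test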;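 on inhibition: phospho-Erk level distribution per well compared with pooled transfected vehicle control wells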). To be noted: HeLa MKP-3 transfected, phospho-Erk imaging KS statistic, at 10 µM, cells stimulated with TPA for 15 min.
Test [4] has as its target Dual specificity protein phosphatase 6 (Homo sapiens) (UniProt Q16828). Described as above. As to conditions: HeLa MKP-3 transfected, phospho-Erk imaging KS statistic; at 10 µM; stronger effect = higher value; cells stimulated with TPA for 15 min.
For test [5], the target named is Voltage-gated potassium channel subunit beta-2 (Rattus norvegicus) (UniProt P62483). The test can be described thus: inhibitors of rat Kvbeta2 reductase activity – biochemical, NADPH fluorescence, primary screen (AID 622;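 active means fluorescence slope higher than the sample average by over 3 SD, cut at about -0.22 in these data, passing the limit was not always enough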;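 further: slope of raw intensity against log time taken from 70 to 1610 s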). As to conditions: recombinant KvBeta, 4-cyanobenzaldehyde reduction, at 10 µM, stronger effect = higher value.
Sequence of Voltage-gated potassium channel subunit beta-2 (Rattus norvegicus) (P62483 whole entry, looked up): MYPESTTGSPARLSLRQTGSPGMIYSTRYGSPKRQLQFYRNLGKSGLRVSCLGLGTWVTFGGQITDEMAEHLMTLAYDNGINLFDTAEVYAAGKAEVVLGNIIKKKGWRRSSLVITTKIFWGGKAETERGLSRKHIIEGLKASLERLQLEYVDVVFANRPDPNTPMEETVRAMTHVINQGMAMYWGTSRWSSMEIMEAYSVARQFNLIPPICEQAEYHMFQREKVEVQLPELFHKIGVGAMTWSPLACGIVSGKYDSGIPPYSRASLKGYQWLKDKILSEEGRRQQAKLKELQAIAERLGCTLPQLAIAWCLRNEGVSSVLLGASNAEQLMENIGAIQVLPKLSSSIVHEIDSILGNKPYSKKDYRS
The target is the same in test [6]. The experiment in a line: enhancers of rat Kvbeta2 NADPH turnover – biochemical, NADPH fluorescence, primary screen (AID 623).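 Further: fluorescence intensity change per second fitted from 20 to 320 s.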 As to conditions: Recombinant KvBeta, NADPH fluorescence decrease slope, 10 min; at 10 µM; stronger effect = lower value.
The target in test [7] is Alpha-2C adrenergic receptor (Homo sapiens) (UniProt P18825). The experiment in a line: compounds altering alpha2C-coupled GIRK flux – cell-based, HEK293 alpha2C/GIRK1/2, thallium flux, primary screen (AID 624;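 active means fluorescence slope after compound addition differing from the mean of all screened samples at 99.7% confidence, in either direction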;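 further: slope of fluorescence ratio to pre-addition baseline per second over 15 to 24 s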). As to conditions: thallium flux BTC fluorescence, at 10 µM, actives lie on both sides.
Sequence of Alpha-2C adrenergic receptor (Homo sapiens) (P18825 whole entry, looked up): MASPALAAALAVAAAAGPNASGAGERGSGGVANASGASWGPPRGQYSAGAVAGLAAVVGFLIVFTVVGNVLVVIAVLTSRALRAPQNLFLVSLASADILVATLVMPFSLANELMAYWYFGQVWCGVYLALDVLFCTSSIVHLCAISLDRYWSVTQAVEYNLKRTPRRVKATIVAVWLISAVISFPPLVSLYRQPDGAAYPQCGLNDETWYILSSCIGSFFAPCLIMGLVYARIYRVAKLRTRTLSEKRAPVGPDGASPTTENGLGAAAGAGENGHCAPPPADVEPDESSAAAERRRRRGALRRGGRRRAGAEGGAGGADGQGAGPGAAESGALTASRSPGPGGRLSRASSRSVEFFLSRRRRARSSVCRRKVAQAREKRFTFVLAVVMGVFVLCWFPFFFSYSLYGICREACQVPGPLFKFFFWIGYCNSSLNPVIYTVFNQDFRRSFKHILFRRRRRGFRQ
Test [8] is described as follows: inhibitors of larval lipid processing in zebrafish, primary screen, whole organism, PED6 fluorescence, gall bladder and intestine (AID 686;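 active means a full or partial loss of lipid-probe fluorescence in the fish gall bladder, intestine or both, judged by eye; inactive means no fluorescence loss, or compound toxic to the fish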;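 further: larvae 5 to 7 days old with five fish per well; signal comes from phospholipase A2 cleavage of quenched PED6 carried via bile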). As to conditions: Zebrafish larvae PED6 lipid processing, fluorescence scoring; screened at 20 µM (by protocol). An outline of the steps: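 System: live zebrafish larvae aged 5-7 days, whole organism; measure: graded gall bladder and intestinal fluorescence inhibition per well; incubation: overnight exposure; reagent: ingested quenched lipid PED6 at 100 nM; signal: By-eye fluorescence microscopy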

Test [9] in a line: loss of swimming-algae plug formation – whole organism, Chlamydomonas reinhardtii, WT vs cilia-less mutant, absorbance, 96-well, primary screen (AID 463189;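 active means inhibition at or above 50% relative to wild type and mutant plate controls; inactive means inhibition below 50%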;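 further: 0% = wild type cc124 cells in DMSO and 100% = ciliumless bld1 mutant cells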). As to conditions: Chlamydomonas reinhardtii gravitaxis, OD600 absorbance, 2 days; at 10 µM; stronger effect = higher value.
[10] abbreviates: measured here: cell density z-score.
Setting [11] is: measured here: nuclear c-Myc green intensity z-score.
[12] abbreviates: measured here: nuclear pErk red intensity z-score, stronger effect = higher value.

SMILES strings stand for the structures. Calls of active or inactive are those of the source.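 How the source made its calls, unless noted: active means NADPH fluorescence slope more negative than the mean of all samples by about 3 SD, 99.7% confidence; inactive means the rest.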

Sequence of Dual specificity protein phosphatase 6 (Homo sapiens) (Q16828 whole entry, looked up): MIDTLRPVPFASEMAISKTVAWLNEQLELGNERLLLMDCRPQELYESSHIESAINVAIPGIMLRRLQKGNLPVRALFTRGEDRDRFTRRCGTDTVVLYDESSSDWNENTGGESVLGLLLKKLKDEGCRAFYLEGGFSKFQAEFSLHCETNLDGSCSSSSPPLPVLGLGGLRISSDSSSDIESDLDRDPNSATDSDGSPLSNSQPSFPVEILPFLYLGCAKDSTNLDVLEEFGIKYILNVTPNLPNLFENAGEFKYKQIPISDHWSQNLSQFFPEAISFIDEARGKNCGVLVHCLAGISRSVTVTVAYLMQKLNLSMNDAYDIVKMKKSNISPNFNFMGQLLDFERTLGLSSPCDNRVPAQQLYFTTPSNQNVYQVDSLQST

What is called inhibition is the change of the read-out against control, counted positive when it falls. Take `CN1CCc2nc(SCC(=O)Nc3ccc(Cl)cc3)c(C#N)cc2C1`: the cell count in test [1] is 378. Besides, the inhibition in test [1] is -14.3% (inactive); in [2] it was -155% (inactive); in test [4], 12.3% (inactive); in test [9] it was 0.323% (inactive). For the same molecule, the nuclei count in test [2] worked out at 162%. In addition, the figures for the z-score in test [3] (setting [10]), in [3] (setting [11]) and in test [3] (setting [12]) were 1.95, -0.641 and -1.16, respectively. In addition, the fluorescence slope in test [5] is -0.422 (inactive). In addition, in test [6], the NADPH fluorescence slope is -0.000135 (inactive). The slope in [7] is 0.0059 (inactive). Moreover, the molecule was classed as inactive in [8].
As to `COc1cc(C)nc(N(C)S(=O)(=O)c2ccccc2Cl)n1`, the cell count in [1] came to 587. Also, the inhibition is -9% (inactive) in test [1], 26.6% (inactive) in test [2], 9.82% (inactive) in test [4] and -1.55% (inactive) in [9]. Moreover, the nuclei count in test [2] came out at 175%. The z-score in test [3] (setting [10]) is 1.16; in test [3] (setting [11]), 0.469; in test [3] (setting [12]), -0.133. Further, the fluorescence slope in [5] is -0.36 (inactive). In addition, the NADPH fluorescence slope in test [6] is 3.2e-06 (inactive). For the same molecule, the slope in [7] was 0.00436 (inactive). Besides, in test [8], the molecule was called inactive.
On to `CCn1nnc(C(=O)O)c1C(=O)O`, for which the cell count in test [1] turned out to be 547. Further, the inhibition in [1] is -8.1% (inactive); in [2], -105% (inactive); in test [4], -1.98% (inactive); in test [9] it was -1.97% (inactive). In test [2], this molecule gave a nuclei count of 113%. Further, the figures for the z-score in test [3] (setting [10]), in test [3] (setting [11]) and in test [3] (setting [12]) were -1.6, 1.43 and 0.467, respectively. Further, the fluorescence slope in test [5] is -0.486 (inactive). Moreover, the NADPH fluorescence slope in [6] was -3.2e-05 (inactive). Further, the slope in test [7] is 0.00833 (inactive). For the same molecule, the molecule was called inactive in test [8].
Turning to `CC1C[C@@]2(NC(=O)NC2=O)C(C)CN1C` (stereo partly drawn), in [1], the cell count was found to be 510. The inhibition is -6.8% (inactive) in test [1], -91.9% (inactive) in [2], -3.98% (inactive) in test [4] and 6.02% (inactive) in test [9]. Also, in test [2], the nuclei count was 118%. In addition, the z-score in test [3] (setting [10]) is 1.06; in test [3] (setting [11]) it was -0.13; in [3] (setting [12]), -0.779. For the same molecule, the fluorescence slope in test [5] is -0.499 (inactive). Also, the NADPH fluorescence slope in test [6] was -0.000117 (inactive). The slope in test [7] was 0.00539 (inactive). Further, the molecule was classed as inactive in test [8].
`Nc1ccc2ncccc2c1N`: the cell count in [1] was found to be 537. Besides, the inhibition in test [1] is -10% (inactive); in test [2], -47.1% (inactive); in test [4], -9.66% (inactive); in test [9], -1.57% (inactive). Besides, the nuclei count in [2] is 103%. Further, the values for the z-score in [3] (setting [10]), in test [3] (setting [11]) and in [3] (setting [12]) were 0.673, 1.61 and 0.017, respectively. Moreover, in test [5], the fluorescence slope is -0.517 (inactive). The NADPH fluorescence slope in test [6] was -2.1e-05 (inactive). Moreover, in test [7], the slope was 0.0034 (inactive). For the same molecule, in [8], the result was inactive.
In the case of `CC(=O)C1=C(O)C(=O)N(c2cccc(C(=O)O)c2)C1c1ccc(F)cc1` (stereo not drawn), the cell count in test [1] is 580. Further, the inhibition in test [1] was -13% (inactive); in test [2] it was -65.7% (inactive); in test [4], -6.06% (inactive); in [9], -5.48% (inactive). The molecule further came in with a nuclei count in test [2] of 160%. Further, the values for the z-score in test [3] (setting [10]), in test [3] (setting [11]) and in [3] (setting [12]) were -0.487, -0.742 and 1.35, respectively. For the same molecule, the fluorescence slope in test [5] is -0.509 (inactive). The NADPH fluorescence slope in test [6] was -3.9e-05 (inactive). Besides, in test [7], the slope was 0.00665 (inactive). Besides, the outcome in test [8] was inactive.
In the case of `CCOC(=O)CC1=C(C(=O)OCC)C(c2ccc(OC)c(OC)c2)C(C#N)=C(N)O1` (stereo not drawn), the cell count in test [1] worked out at 471. Also, the inhibition is -4.3% (inactive) in test [1], -157% (inactive) in test [2], 4.25% (inactive) in test [4] and 24.9% (inactive) in [9]. In test [2], the nuclei count is 163%. For the same molecule, the z-score was -0.376 in test [3] (setting [10]), -0.993 in [3] (setting [11]) and -1.45 in test [3] (setting [12]). The fluorescence slope in [5] is -0.359 (inactive). The NADPH fluorescence slope in test [6] is 6.8e-06 (inactive). The slope in test [7] was 0.00447 (inactive). Moreover, in test [8], the result was inactive.
With `Fc1ccc(OCCOCCNCC2CCCO2)cc1` (stereo not drawn), the cell count in [1] turned out to be 369. The inhibition in test [1] is 0.4% (inactive); in test [2], -35.4% (inactive); in test [4] it was 15.1% (inactive); in [9], 43.6% (inactive). For the same molecule, the nuclei count in [2] was 84.5%. Moreover, the figures for the z-score in [3] (setting [10]), in test [3] (setting [11]) and in test [3] (setting [12]) were 0.189, 0.788 and 0.463, respectively. Also, in [5], the fluorescence slope is -0.557 (inactive). Moreover, in [6], the NADPH fluorescence slope was -4.4e-05 (inactive). Further, the slope in test [7] was 0.00452 (inactive). Besides, the outcome in test [8] was inactive.
`CCCc1cc(C(=O)Cc2ccc(F)cc2)c(O)cc1O`: in [1], the cell count is 563. Besides, the inhibition is -8.9% (inactive) in [1], -180% (inactive) in test [2], 19.8% (inactive) in test [4] and 74.4% (active) in test [9]. In addition, the nuclei count in test [2] was found to be 128%. The z-score in test [3] (setting [10]) was 0.0278; in test [3] (setting [11]) it was -0.762; in [3] (setting [12]), -1.21. Also, the fluorescence slope in test [5] was -0.507 (inactive). For the same molecule, the NADPH fluorescence slope in test [6] is -3.4e-06 (inactive). The slope in test [7] was 0.00499 (inactive). Further, the molecule was called inactive in test [8].
For `O=C(OCCN1CCOCC1)c1ccc(OCCN2CCOCC2)cc1`, the cell count in test [1] came to 573. For the same molecule, the inhibition in [1] is -2.2% (inactive); in test [2], -54.5% (inactive); in test [4], 1.75% (inactive); in [9] it was 32.3% (inactive). Also, the nuclei count in test [2] is 130%. Besides, the z-score in test [3] (setting [10]) was -0.658; in test [3] (setting [11]) it was 0.853; in test [3] (setting [12]), 0.881. For the same molecule, in [5], the fluorescence slope was -0.555 (inactive). Further, the NADPH fluorescence slope in test [6] was -5.3e-05 (inactive). In addition, the slope in test [7] was 0.00568 (inactive). The molecule was called inactive in test [8].
Consider `CCCCNC(=O)C(C#N)c1nc2ccccc2nc1N1CCN(c2ccccc2F)CC1` (stereo not drawn), for which, in test [1], the cell count was 406. In addition, the inhibition in [1] is 7.2% (inactive); in test [2] it was -12% (inactive); in [4], -1.12% (inactive); in [9] it was 6.61% (inactive). In addition, in [2], the nuclei count amounted to 105%. The z-score in test [3] (setting [10]) is -0.801; in test [3] (setting [11]), -1.22; in test [3] (setting [12]), 0.341. In addition, the fluorescence slope in test [5] is -0.475 (inactive). Moreover, in test [6], the NADPH fluorescence slope was -3.8e-05 (inactive). Moreover, the slope in [7] is 0.00688 (inactive). The result in [8] was inactive.
